Data reported in PMC4505548 (Organic & biomolecular chemistry, 2008).

Target: Neisseria meningitidis CSS (NmCSS), CMP-sialic acid synthetase (Neisseria meningitidis, UniProt P0A0Z8)
Assay: capillary electrophoresis UV assay of CMP-Neu5Ac formation
Type: biochemical
Conditions: 1000 µM; 1 mM CTP, 1 mM Neu5Ac, 20 mM MgCl2, Tris-HCl pH 8.5, 37 °C, 15 min
How it was run: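 Purified recombinant NmCSS (1.25 ng) in 200 mM Tris-HCl pH 8.5 with CTP, Neu5Ac and MgCl2, reacted with test compound at 1 mM for 15 min at 37 °C. Stopped with 10% SDS on ice (final 1% SDS). CMP-Neu5Ac measured by capillary electrophoresis with UV detection. Percent conversion calculated from a UV response standard curve of CTP and CMP-Neu5Ac.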

Chain of Neisseria meningitidis CSS (NmCSS), CMP-sialic acid synthetase (P0A0Z8 whole entry): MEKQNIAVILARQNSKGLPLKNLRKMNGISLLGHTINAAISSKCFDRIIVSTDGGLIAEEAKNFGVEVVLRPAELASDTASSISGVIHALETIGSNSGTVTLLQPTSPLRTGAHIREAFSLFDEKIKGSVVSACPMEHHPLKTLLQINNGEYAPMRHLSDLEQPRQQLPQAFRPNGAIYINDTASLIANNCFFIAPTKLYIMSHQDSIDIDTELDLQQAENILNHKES

Substance | % Inhibition
Saturated sulfo-CDP [compound 12] | 55 ± 4%
Saturated sulfo-UDP [compound 22] | 35 ± 2%
Sulfo-CDP [compound 5] | 47 ± 2%
Sulfo-CTP [compound 4] | 39 ± 2%
Sulfo-UTP [compound 19] | 33 ± 5%
